Data taken from ChEMBL document CHEMBL4007408, “Identification of Novel Triazole-Based Nicotinamide Phosphoribosyltransferase (NAMPT) Inhibitors Endowed with Antiproliferative and Antiinflammatory Activity” (J Med Chem, 2017).
pEC50, pIC50: −log10 of the molar value. Calls of active or inactive are those of the source. The calls are words filed in the database; no cut-off is given here.

How the values were obtained:
SH-SY5Y = assay: Cytotoxicity against human SH-SY5Y cells assessed as reduction in cell viability after 56 hrs by MTT assay; type: functional, cell-based; settings: for pEC50: Homo sapiens, SH-SY5Y, 56 h, read-out: EC50; for EC50: sh-sy5y
[1] = biological target: Nicotinamide phosphoribosyltransferase (Mus musculus, UniProt Q99KQ4); assay: Inhibition of recombinant mouse NAMPT expressed in bacterial expression system using nicotinamide as substrate after 1 hr by fluorescence based NMNAT-3 enzyme coupled assay; settings: for pIC50: read-out: IC50
Chain of Nicotinamide phosphoribosyltransferase (Mus musculus, UniProt Q99KQ4) (Q99KQ4 whole entry): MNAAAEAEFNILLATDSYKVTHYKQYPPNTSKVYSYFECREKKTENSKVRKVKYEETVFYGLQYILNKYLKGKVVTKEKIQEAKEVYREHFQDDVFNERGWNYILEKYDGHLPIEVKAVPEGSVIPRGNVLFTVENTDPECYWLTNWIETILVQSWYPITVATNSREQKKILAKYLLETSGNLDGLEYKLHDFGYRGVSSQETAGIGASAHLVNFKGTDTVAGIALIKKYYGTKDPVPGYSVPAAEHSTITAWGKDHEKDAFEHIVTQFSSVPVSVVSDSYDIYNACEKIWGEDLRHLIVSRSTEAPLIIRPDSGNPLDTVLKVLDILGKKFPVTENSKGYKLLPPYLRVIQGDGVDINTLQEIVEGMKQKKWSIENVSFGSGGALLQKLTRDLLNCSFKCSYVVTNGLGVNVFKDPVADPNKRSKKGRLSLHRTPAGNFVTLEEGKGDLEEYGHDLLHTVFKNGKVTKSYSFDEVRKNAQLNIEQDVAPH

Liver [2] = assay: Drug metabolism in human liver microsomes assessed as pyridine N-oxidation by measuring 7-(4-(pyridin-3-yl)-1H-1,2,3-triazol-1-yl)heptanoic acid formation after 60 mins in presence of NADPH-regenerating system by LC-UV analysis; type: ADME, microsome
Method in brief: (§1)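 Metabolites were characterized by LC-ESI-MSn on supernatants of 60 min, 37 °C incubations. Each used 50 μM substrate with rat or human liver microsomes (1.0 mg/ml protein) in 50 mM Tris-HCl pH 7.4 with 3.3 mM MgCl2, 1% acetonitrile and an NADPH-regenerating system. Reactions were quenched with cold acetonitrile and centrifuged.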

Liver [3] = assay: Drug metabolism in human liver microsomes assessed as pyridine N-oxidation by measuring biphenyl-2-carboxamide formation after 60 mins in presence of NADPH-regenerating system by LC-UV analysis; type: ADME, microsome; settings: 1 h; method in brief: as §1
Liver [4] = assay: Drug metabolism in Wistar Han rat liver microsomes assessed as pyridine N-oxidation by measuring 7-(4-(pyridin-3-yl)-1H-1,2,3-triazol-1-yl)heptanoic acid formation after 60 mins in presence of NADPH-regenerating system by LC-UV analysis; type: ADME, microsome; method in brief: as §1
Liver [5] = assay: Drug metabolism in Wistar Han rat liver microsomes assessed as pyridine N-oxidation by measuring biphenyl-2-carboxamide formation after 60 mins in presence of NADPH-regenerating system by LC-UV analysis; type: ADME, microsome; settings: 1 h; method in brief: as §1
[6] = biological target: Nicotinamide phosphoribosyltransferase (Homo sapiens, UniProt P43490); assay: Inhibition of NAMPT in human Jurkat T cells assessed as reduction in NAD levels; type: cell-based
Chain of Nicotinamide phosphoribosyltransferase (Homo sapiens, UniProt P43490) (P43490 whole entry): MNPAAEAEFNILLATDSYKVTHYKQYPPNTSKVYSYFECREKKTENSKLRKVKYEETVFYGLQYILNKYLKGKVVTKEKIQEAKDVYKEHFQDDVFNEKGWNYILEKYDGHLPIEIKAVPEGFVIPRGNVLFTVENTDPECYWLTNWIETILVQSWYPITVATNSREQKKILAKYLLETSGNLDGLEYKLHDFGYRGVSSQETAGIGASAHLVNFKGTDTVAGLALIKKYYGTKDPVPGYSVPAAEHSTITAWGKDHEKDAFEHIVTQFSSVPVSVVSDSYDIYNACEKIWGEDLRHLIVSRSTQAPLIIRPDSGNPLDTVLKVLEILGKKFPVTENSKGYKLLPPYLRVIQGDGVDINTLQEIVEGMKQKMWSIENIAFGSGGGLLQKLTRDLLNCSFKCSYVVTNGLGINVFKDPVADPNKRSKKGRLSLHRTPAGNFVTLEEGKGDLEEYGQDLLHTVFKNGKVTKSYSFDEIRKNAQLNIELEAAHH

Liver [7] = assay: Stability in human liver microsomes after 60 mins by LC-ESI-MS analysis; type: ADME, microsome; settings: 1 h
Liver [8] = assay: Stability in Wistar Han rat liver microsomes after 60 mins by LC-ESI-MS analysis; type: ADME, microsome; settings: 1 h
[9] = Drug metabolism in Wistar Han rat liver microsomes assessed as mixed function oxidase mediated compound cleavage by measuring compound remaining after 60 mins in presence of NADPH-regenerating system by LC-UV analysis; type: ADME; settings: read-out: Stability
Method in brief: (§2)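 Substrate at 50 μM final, with rat or human liver microsomes at 1.0 mg/ml protein, in 50 mM Tris-HCl pH 7.4. Mix held 3.3 mM MgCl2, 1% acetonitrile and an NADPH-regenerating system (1.3 mM β-NADP, 3.3 mM glucose 6-phosphate, 0.4 U/ml G6PDH). Shaken 60 min at 37 °C, stopped with ice-cold acetonitrile. LC-UV gave % residual substrate versus a no-microsome control, mean of two replicates.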

[10] = Drug metabolism in human liver microsomes assessed as mixed function oxidase mediated compound cleavage by measuring compound remaining after 60 mins in presence of NADPH-regenerating system by LC-UV analysis; type: ADME; settings: read-out: Stability; method in brief: as §2
[11] = Stability in Wistar Han rat liver microsomes assessed as mixed function oxidase mediated compound cleavage after 60 mins in presence of NADPH-regenerating system by LC-UV analysis; type: ADME; settings: 1 h; method in brief: as §2
Liver [12] = assay: Stability in human liver microsomes assessed as mixed function oxidase mediated compound cleavage after 60 mins in presence of NADPH-regenerating system by LC-UV analysis; type: ADME, microsome; settings: 1 h; method in brief: as §2
Liver [13] = assay: Drug metabolism in Wistar Han rat liver microsomes assessed as pyridine N-oxidation after 60 mins in presence of NADPH-regenerating system by LC-UV analysis; type: ADME, microsome; settings: 1 h; method in brief: as §1
Liver [14] = assay: Drug metabolism in human liver microsomes assessed as pyridine N-oxidation after 60 mins in presence of NADPH-regenerating system by LC-UV analysis; type: ADME, microsome; settings: 1 h; method in brief: as §1
[15] = Half life in athymic Nu/Nu Harlan mouse at 10 mg/kg, iv administered as single dose up to 24 hrs by LC-ESI-MS analysis; type: ADME, organism-based; settings: in vivo
[16] = AUC in athymic Nu/Nu Harlan mouse at 10 mg/kg, iv administered as single dose up to 24 hrs by LC-ESI-MS analysis; type: ADME, organism-based; parameters: time < 24 hr, dose 10 mg/kg, route intravenous; settings: in vivo
[17] = Clearance in athymic Nu/Nu Harlan mouse at 10 mg/kg, iv administered as single dose up to 24 hrs by LC-ESI-MS analysis; type: ADME, organism-based; settings: in vivo
[18] = Volume of distribution in athymic Nu/Nu Harlan mouse at 10 mg/kg, iv administered as single dose up to 24 hrs by LC-ESI-MS analysis; type: ADME, organism-based; settings: in vivo
A2780 [19] = assay: Cytotoxicity against human A2780 cells assessed as reduction in cell viability; type: functional, cell-based
A2780 [20] = assay: Antitumor activity against human A2780 cells xenografted in athymic nu/nu Harlan mouse assessed as reduction in tumor growth at 10 mg/kg, ip bid administered for 8 consecutive days; type: functional, organism-based
Mus musculus [21] = assay: In vivo inhibition of NAMPT in DNBS-induced BALB/c mouse colitis model assessed as reduction in loss of body weight at 20 mg/kg, ip bid administered for 3 days post DNBS challenge; type: functional, organism-based
Mus musculus [22] = assay: In vivo inhibition of NAMPT in DNBS-induced BALB/c mouse colitis model assessed as reduction in mucosal congestion at 20 mg/kg, ip bid administered for 3 days post DNBS challenge; type: functional, organism-based
Mus musculus [23] = assay: In vivo inhibition of NAMPT in DNBS-induced BALB/c mouse colitis model assessed as reduction in erosion at 20 mg/kg, ip bid administered for 3 days post DNBS challenge; type: functional, organism-based
Mus musculus [24] = assay: In vivo inhibition of NAMPT in DNBS-induced BALB/c mouse colitis model assessed as reduction in hemorrhagic ulcerations at 20 mg/kg, ip bid administered for 3 days post DNBS challenge; type: functional, organism-based
Mus musculus [25] = assay: In vivo inhibition of NAMPT in DNBS-induced BALB/c mouse colitis model assessed as reduction in neutrophil infiltration by measuring myeloperoxidase levels at 20 mg/kg, ip bid administered for 3 days post DNBS challenge by ELISA; type: functional, organism-based
Liver [26] = assay: Drug level in human liver microsomes treated with N-(biphenyl-2-yl)-8-(4-(pyridin-3-yl)-1H-1,2,3-triazol-1-yl)octanamide after 60 mins by LC-ESI-MS analysis; type: ADME, microsome
Liver [27] = assay: Drug level in Wistar Han rat liver microsomes treated with N-(biphenyl-2-yl)-8-(4-(pyridin-3-yl)-1H-1,2,3-triazol-1-yl)octanamide after 60 mins by LC-ESI-MS analysis; type: ADME, microsome

O=C(Nc1ccccc1-c1ccccc1)OCCCCCCCn1cc(-c2cccnc2)nn1
pEC50 (SH-SY5Y): 7.44

O=C(NCCCCCCCCn1cc(-c2cccnc2)nn1)Nc1ccccc1-c1ccccc1
pEC50 (SH-SY5Y): 6.81

O=C(CCCCCCCc1nnc(-c2cccnc2)[nH]1)Nc1ccccc1-c1ccccc1
pIC50 [1]: 6.57 | pEC50 (SH-SY5Y): 7.08

O=S(=O)(NCCCCCCCCn1cc(-c2cccnc2)nn1)c1ccccc1Br
pEC50 (SH-SY5Y): 6.77

O=C(CCCCCCCc1cc(-c2cccnc2)on1)Nc1ccccc1-c1ccccc1
pIC50 [1]: 7.30 | pEC50 (SH-SY5Y): 7.22

c1ccc(-c2ccccc2-n2cc(CCCCCCCn3cc(-c4cccnc4)nn3)nn2)cc1
pEC50 (SH-SY5Y): 7.26

c1ccc(-c2ccccc2CNCCCCCCCn2cc(-c3cccnc3)nn2)cc1
pEC50 (SH-SY5Y): 6.62

[O-][n+]1cccc(-c2cn(CCCCCCOc3ccccc3-c3ccccc3)nn2)c1
IC50 [1]: Not Active | EC50 (SH-SY5Y): Not Active | Drug metabolism (Liver [2]): Metabolite_Detected | Drug metabolism (Liver [3]): Metabolite_Detected | Drug metabolism (Liver [4]): Metabolite_Detected | Drug metabolism (Liver [5]): Metabolite_Detected

O=C(CCCCCCCc1cc(-c2cccnc2)[nH]n1)Nc1ccccc1-c1ccccc1
pEC50 (SH-SY5Y): 6.42

c1ccc(-c2ccccc2OCCCc2ccc(-n3cc(-c4cccnc4)nn3)cc2)cc1
pEC50 (SH-SY5Y): 7.15

c1ccc(-c2ccccc2-c2cn(CCCCCCCc3cn(-c4cccnc4)nn3)nn2)cc1
pEC50 (SH-SY5Y): 7.07

O=C(NCCCCCCn1cc(-c2cccnc2)nn1)c1ccccc1-c1ccccc1
pEC50 (SH-SY5Y): 7.65

c1ccc(-c2ccccc2OCCc2ccc(Cn3cc(-c4cccnc4)nn3)cc2)cc1
pIC50 [1]: 7.81 | pEC50 (SH-SY5Y): 8.62

c1ccc(-c2ccccc2-c2cn(CCCCCCn3cc(-c4cccnc4)nn3)nn2)cc1
pEC50 (SH-SY5Y): 7.44

c1ccc(-c2ccccc2-c2cn(CCCCCCCn3cc(-c4cccnc4)nn3)nn2)cc1
pIC50 [1]: 8.09 | pEC50 (SH-SY5Y): 8.04 | pIC50 [6]: 8.11 | Stability (Liver [7]): Stable | Stability (Liver [8]): Stable | remaining at 1 h [9]: 47% | remaining at 1 h [10]: 87% | Stability [11]: Stable | Stability (Liver [12]): Stable | Drug metabolism (Liver [13]): Metabolite_Detected | Drug metabolism (Liver [14]): Metabolite_Detected | half-life [15]: 1.48 h | AUC at 24 h [16]: 2250 ng·h/mL | clearance [17]: 74 mL/min/kg | Vd [18]: 9.4 L/kg | pIC50 (A2780 [19]): 8.24 | inhibition (A2780 [20]): inactive

O=C(NCCCCCCCn1cc(-c2ccc[n+]([O-])c2)nn1)c1ccccc1-c1ccccc1
IC50 [1]: Not Active | EC50 (SH-SY5Y): Not Active | Drug metabolism (Liver [2]): Metabolite_Detected | Drug metabolism (Liver [3]): Metabolite_Detected | Drug metabolism (Liver [4]): Metabolite_Detected | Drug metabolism (Liver [5]): Metabolite_Detected

c1ccc(-c2ccccc2OCCCCCCCn2cc(-c3cccnc3)nn2)cc1
pIC50 [1]: 7.50 | pEC50 (SH-SY5Y): 7.82

c1ccc(-c2ccccc2CNCCCCCCn2cc(-c3cccnc3)nn2)cc1
pEC50 (SH-SY5Y): 6.70

O=C(NCCCCCCn1cc(-c2cccnc2)nn1)Nc1ccccc1-c1ccccc1
pEC50 (SH-SY5Y): 7.37

O=C(Nc1ccccc1-c1ccccc1)OCCCCCCn1cc(-c2cccnc2)nn1
pEC50 (SH-SY5Y): 7.47

C[C@@H]1C[C@H]2[C@@H]3CCC4=CC(=O)C=C[C@]4(C)[C@@]3(F)[C@@H](O)C[C@]2(C)[C@@]1(O)C(=O)CO
inhibition (Mus musculus [21]): Active | inhibition (Mus musculus [22]): Active | inhibition (Mus musculus [23]): Active | inhibition (Mus musculus [24]): Active | inhibition (Mus musculus [25]): Active

O=S(=O)(NCCCCCCn1cc(-c2cccnc2)nn1)c1ccccc1Br
pEC50 (SH-SY5Y): 6.76

O=C(NCCCCCCCn1cc(-c2cccnc2)nn1)Nc1ccccc1-c1ccccc1
pIC50 [1]: 7.49 | pEC50 (SH-SY5Y): 8.15

c1ccc(-c2ccccc2-n2cc(CCCCCCCc3cn(-c4cccnc4)nn3)nn2)cc1
pEC50 (SH-SY5Y): < 6.30

O=C(NCCCCCCCCn1cc(-c2cccnc2)nn1)c1ccccc1-c1ccccc1
pEC50 (SH-SY5Y): 6.71

O=S(=O)(NCCCCCCn1cc(-c2cccnc2)nn1)c1ccccc1-c1ccccc1
pEC50 (SH-SY5Y): 7.00

O=S(=O)(NCCCCCCCn1cc(-c2cccnc2)nn1)c1ccccc1Br
pEC50 (SH-SY5Y): 6.79

Nc1ccccc1-c1ccccc1
Drug metabolism (Liver [26]): Metabolite_Detected | Drug metabolism (Liver [27]): Metabolite_Detected

c1ccc(-c2ccccc2OCc2ccc(CCn3cc(-c4cccnc4)nn3)cc2)cc1
pEC50 (SH-SY5Y): 6.80

c1ccc(-c2ccccc2Oc2ccc(CCCn3cc(-c4cccnc4)nn3)cc2)cc1
pEC50 (SH-SY5Y): < 6.30

c1ccc(-c2ccccc2OCCCCCCCCn2cc(-c3cccnc3)nn2)cc1
pIC50 [1]: 7.60 | pEC50 (SH-SY5Y): 8.09

O=C(CCCCCCCc1cnc(-c2cccnc2)s1)Nc1ccccc1-c1ccccc1
pEC50 (SH-SY5Y): 5.28

O=C(CCCCCCCc1nnc(-c2cccnc2)o1)Nc1ccccc1-c1ccccc1
pEC50 (SH-SY5Y): 6.43

c1ccc(-c2ccccc2-c2cn(CCCCCCCCn3cc(-c4cccnc4)nn3)nn2)cc1
pEC50 (SH-SY5Y): 7.13

O=S(=O)(NCCCCCCCn1cc(-c2cccnc2)nn1)c1ccccc1-c1ccccc1
pEC50 (SH-SY5Y): 7.00

O=S(=O)(NCCCCCCCCn1cc(-c2cccnc2)nn1)c1ccccc1-c1ccccc1
pIC50 [1]: 7.33 | pEC50 (SH-SY5Y): 7.90

O=C(Nc1ccccc1-c1ccccc1)OCCCCCCCCn1cc(-c2cccnc2)nn1
pEC50 (SH-SY5Y): 6.59

c1ccc(-c2ccccc2CNCCCCCCCCn2cc(-c3cccnc3)nn2)cc1
pEC50 (SH-SY5Y): 6.69

O=C(O)CCCCCCCn1cc(-c2cccnc2)nn1
Drug metabolism (Liver [26]): Metabolite_Detected | Drug metabolism (Liver [27]): Metabolite_Detected
